Rows were chosen to be rich in hits. Some 2.2% of all compounds tested hit in one or more screens of this group.
C8 TRAIL sens – sensitizes caspase-8 expressing cells to TRAIL. NB7+C8 cells + TRAIL, ATPlite viability luminescence. inhibition (viability loss, TRAIL sensitization), % at 10 µM. 360,000 tested, 1% active;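 active = compounds causing at least 50% loss of cell viability in the single-dose screen, relative to plate controls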
PPC-1+TRAIL kill – compounds killing PPC-1 cancer cells with TRAIL present (potentiator screen, no TRAIL-free arm); PPC-1 cells + TRAIL, ATPLite viability luminescence; cell killing (% activity), % at 4 µM or 5 µM; 220,000 tested, 0.41% active; AID 1443;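 active = cell killing above 50% in the first pass at 4 µM, then a duplicate retest at 5 µM averaging 50% or more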
FLuc inh counter – counter-screen for luciferase assay inhibitors: firefly luciferase inhibition | P08659 | ATPLite firefly luciferase biochemical luminescence, 10 min | inhibition, % at 10 µM | 200,000 tested, 1.5% active | AID 1006;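 active = inhibition above about 50% when tested at 10 µM, limit read from the data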
Target sequence (P08659 whole entry, looked up): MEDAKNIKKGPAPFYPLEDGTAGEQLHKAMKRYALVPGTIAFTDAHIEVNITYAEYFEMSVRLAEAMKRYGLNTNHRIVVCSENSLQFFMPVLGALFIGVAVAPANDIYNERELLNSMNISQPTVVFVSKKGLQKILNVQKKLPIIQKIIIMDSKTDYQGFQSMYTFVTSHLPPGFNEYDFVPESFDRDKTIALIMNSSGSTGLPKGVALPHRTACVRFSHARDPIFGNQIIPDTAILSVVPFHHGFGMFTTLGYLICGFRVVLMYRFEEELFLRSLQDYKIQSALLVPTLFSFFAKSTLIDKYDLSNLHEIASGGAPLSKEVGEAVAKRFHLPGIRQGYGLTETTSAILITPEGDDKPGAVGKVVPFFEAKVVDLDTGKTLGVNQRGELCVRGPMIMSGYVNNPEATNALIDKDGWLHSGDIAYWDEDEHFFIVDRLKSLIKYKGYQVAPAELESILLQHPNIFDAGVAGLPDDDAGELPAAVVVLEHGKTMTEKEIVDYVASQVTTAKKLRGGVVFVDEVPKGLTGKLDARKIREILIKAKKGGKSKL
APP 5'UTR act – activates APP 5'UTR luciferase reporter; SH-SY5Y APP 5'UTR luciferase reporter, luminescence; zero percent = DMSO vehicle wells; activation, % at 2 µM; 190,000 tested, 1% active; AID 1276;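 active = activation above a set limit, based on mean plus 3 SD of controls, cut at about 140% in these data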
NF-kB expr up – raises NF-kB expression in human neuronal cells | NF-kB reporter expression; active compounds read high | fold change at 12.5 µM | 190,000 tested, 1.6% active | AID 1239; in the data active = fold change above about 3.3
FLuc act counter – firefly luciferase counter-screen for stimulation assays. P08659. ATPlite luciferase biochemical, luminescence, 10 min; 0 = ATP-free wells, 1 = DMSO control. activation factor at 10 µM. 200,000 tested, under 10 active. AID 1027;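 active = luciferase activation factor, scaled between plate controls, of at least 2 with compound at 10 µM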
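System: luciferase plus luciferin reagent, cell-free; medium: PBS as buffer for the ATP substrate; dosing: test compounds dosed from 2 mM stocks in 100% DMSO; timing: 10 min post-reagent at room temperature; measured by: luminescence measurement of luciferase light output; evaluation: luciferase activation, seen as luminescence increase over controls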
PPC-1 tox – PPC-1 cell cytotoxicity; shares compounds with PPC-1+TRAIL kill; PPC-1 viability, ATPlite luminescence, overnight; cytotoxicity, % at 5 µM; 1,200 tested, 50% active; AID 1447;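 active = reconfirmed compounds whose average cytotoxicity reaches 50% or more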
Large screens that a line does not name were inactive (follow-up assays come after a bar, where shown).

CC(C)N1C(=O)c2ccccc2NC(=O)C1C(=O)NC1CC1 (stereo not given)	none (no result: PPC-1+TRAIL kill, FLuc inh counter, APP 5'UTR act, NF-kB expr up, FLuc act counter)
Cc1ccc(NC(=O)c2c(C)noc2C)cc1	none (no result: APP 5'UTR act) | PPC-1 tox inactive
O=[N+]([O-])c1ccc2[nH]c(O)c(N=Nc3ccc(F)cc3)c2c1	none (no result: PPC-1+TRAIL kill, FLuc inh counter, APP 5'UTR act, NF-kB expr up, FLuc act counter)
CC(=O)c1c(C)[nH]c(C(=O)Nc2nc(C)cs2)c1C	C8 TRAIL sens 73, PPC-1+TRAIL kill 66, FLuc inh counter 90 | PPC-1 tox 65
COc1cccc(CNC(=O)[C@@H]2CCCN2C(=O)OC(C)(C)C)c1	none (no result: PPC-1+TRAIL kill, FLuc inh counter, APP 5'UTR act, NF-kB expr up, FLuc act counter)
COc1ccc(/C=N/Nc2nnc(Cc3ccccc3)c(=O)[nH]2)cc1OC	C8 TRAIL sens 68, PPC-1+TRAIL kill 59 (no result: FLuc inh counter, APP 5'UTR act, NF-kB expr up, FLuc act counter) | PPC-1 tox 59
Cc1cc(C2=NNC(=NC3CCCCC3)SC2)c(C)n1-c1c(C)n(C)n(-c2ccccc2)c1=O	none
COc1ccc(OC)c(CN2C(=O)c3ccccc3C2c2nnnn2C(C)C)c1 (stereo not given)	none (no result: PPC-1+TRAIL kill, FLuc inh counter, APP 5'UTR act, NF-kB expr up, FLuc act counter)
COC(=O)C1=C(N)Oc2cc(C)n(CCCn3ccnc3)c(=O)c2C1c1cccc(Cl)c1 (stereo not given)	none (no result: APP 5'UTR act, NF-kB expr up) | PPC-1 tox inactive
CCC(C)C(NC(N)=O)C(=O)Nc1ccc(C(=O)OC)cc1 (stereo not given)	none
COc1ccccc1-[n+]1c(C)cc(/C=C2\Sc3ccccc3N2C)cc1C	C8 TRAIL sens 84, PPC-1+TRAIL kill 82 (no result: FLuc inh counter, APP 5'UTR act, NF-kB expr up, FLuc act counter) | PPC-1 tox 82
COc1ccc(C(=O)N/N=C(\C)c2cccc(NC(=O)c3ccc(F)cc3)c2)c(OC)c1	none (no result: PPC-1+TRAIL kill, FLuc inh counter, APP 5'UTR act, NF-kB expr up, FLuc act counter)
Cc1ccc2sc(NC(=O)CSc3nc(C)cc(C)c3C#N)nc2c1	C8 TRAIL sens 70, PPC-1+TRAIL kill 65, NF-kB expr up 6.5 | PPC-1 tox 62
Nc1nc(CCl)nc(N(c2ccccc2)c2ccccc2)n1	C8 TRAIL sens 93, PPC-1+TRAIL kill 90 (no result: FLuc inh counter, APP 5'UTR act, NF-kB expr up, FLuc act counter) | PPC-1 tox 90
Clc1ccccc1OCc1nc(-c2ccc(Br)o2)no1	none
Clc1ccc(-c2nnc(SCc3ccon3)o2)c(Cl)c1	C8 TRAIL sens 48, FLuc inh counter 78, APP 5'UTR act 144, NF-kB expr up 9.7 | PPC-1 tox inactive
CCc1ccc(Nc2nnc(SCC(=O)NC(=O)c3cccn3C)s2)cc1	none | PPC-1 tox inactive
CC(C)CNc1ncnc2c1ncn2[C@H]1CN(Cc2ccc(-c3ccccc3)cc2)C[C@@H](CO)O1	none (no result: PPC-1+TRAIL kill, FLuc inh counter, APP 5'UTR act, NF-kB expr up, FLuc act counter)
C/C(=N/NC(=O)c1cccs1)c1c(C)[nH]n(-c2nc3ccccc3s2)c1=O	C8 TRAIL sens 89, PPC-1+TRAIL kill 77, FLuc inh counter 93 | PPC-1 tox 75
CCOC(=O)C1=CCC(c2ccccc2Cl)N(S(=O)(=O)c2ccc(C)cc2)C1 (stereo not given)	none (no result: PPC-1+TRAIL kill, FLuc inh counter, APP 5'UTR act, NF-kB expr up, FLuc act counter)
CC(C)(C)c1ccc(NC(=O)Nc2ccc(OCC(=O)N3CCOCC3)cc2)cc1	C8 TRAIL sens 78, PPC-1+TRAIL kill 63, FLuc inh counter 92, NF-kB expr up 5.3 | PPC-1 tox 63
CCc1ccc(Nc2nnc(SCC(=O)N(C)C3CCS(=O)(=O)C3)s2)cc1 (stereo not given)	C8 TRAIL sens 71, PPC-1+TRAIL kill 70 (no result: FLuc inh counter, APP 5'UTR act, NF-kB expr up, FLuc act counter) | PPC-1 tox 68
Cc1nc(SCC(=O)Nc2nc3ccccc3s2)c(C#N)c(C)c1C	C8 TRAIL sens 95, PPC-1+TRAIL kill 96 | PPC-1 tox 96
C=CCn1c(C)cc(C(=O)Cn2nc(C(=O)O)c3ccccc3c2=O)c1C	C8 TRAIL sens 78, FLuc inh counter 92 | PPC-1 tox inactive
CCn1c(-c2cc(-c3ccc(OC(C)C)cc3)nc3ccccc23)n[nH]c1=S	C8 TRAIL sens 56, FLuc inh counter 72 | PPC-1 tox inactive
Cc1cccc2nc(=S)n(C(=O)c3ccco3)n12	C8 TRAIL sens 54, FLuc inh counter 85, APP 5'UTR act 146, NF-kB expr up 12 | PPC-1 tox inactive
CC(C)(C)S(=O)N1Cc2cc(C(=O)NCC(F)(F)F)nc(-c3cccc(-c4cccc(F)c4)c3)c2[C@H]1CCO (stereo not given in full)	none (no result: PPC-1+TRAIL kill, FLuc inh counter, APP 5'UTR act, NF-kB expr up, FLuc act counter)
COc1ccccc1OC(=O)CCN1c2ccccc2Sc2ccccc21	none
CC(=O)c1c(C)[nH]c(C(=O)Nc2ccc(C)cn2)c1C	C8 TRAIL sens 73, PPC-1+TRAIL kill 69, FLuc inh counter 88 | PPC-1 tox 66
O=C(Nc1cccc(S(=O)(=O)N2CCCC2)c1)c1ccco1	none (no result: PPC-1+TRAIL kill, FLuc inh counter, APP 5'UTR act, NF-kB expr up, FLuc act counter)
